Active and inactive are the calls of the source. No cut-off for these calls is given here.
Assays:
[1] = test system: Mus musculus; assay: Toxicity against KKAy mouse assessed as creatinine level at 10 mg/kg/day, po for 14 days (reference value: 0.2 mg/dl); type: organism-based; design: route oral; settings: in vivo, 336 h
[2] = test system: Mus musculus; assay: Toxicity against KKAy mouse assessed as plasma ALT level at 10 mg/kg/day, po for 14 days (reference value: 17.6 +/- 0.9 IU); type: organism-based; design: route oral; settings: in vivo, 336 h
[3] = test system: Rattus norvegicus; assay: Toxicity in Sprague-Dawley rat assessed as enlargement of spleen at 30 mg/kg, po for 28 days; type: organism-based; design: dose 30 mg/kg, route oral; settings: in vivo, 672 h
Procedure, shortened: (§1)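 Male and female SD rats, four weeks old on arrival, two per cage. Oral 30 mg/kg/day or vehicle (1% ethanol/0.5% CMC in water, 5 mL/kg) for 28 days, body weight recorded daily. After overnight fasting and isoflurane anaesthesia, liver, brain, kidney, spleen and testis were weighed, and serum was collected (2000g, 10 min, 4 °C) for blood chemistry.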

[4] = test system: Rattus norvegicus; assay: Hepatotoxicity in Sprague-Dawley rat at 30 mg/kg/day, po for 28 days; type: toxicity, organism-based; design: route oral; settings: in vivo, 672 h; procedure, shortened: as §1
[5] = test system: Mus musculus; assay: Toxicity in ICR mouse assessed as increase in blood total cholesterol level at 30 mg/kg/day, po for 7 days; type: organism-based; design: route oral; settings: in vivo, 168 h
Procedure, shortened: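 Male ICR mice, 6−7 weeks old, four per cage, grouped by body weight. Oral 30 mg/kg or vehicle (1% ethanol/0.5% CMC in water, 10 mL/kg) once daily for 7 days, body weight recorded daily. After overnight fasting, mice were weighed under ether, and liver was removed and weighed. Serum was analysed on a dry-chemistry analyser for TG, TCHO, ALP, CRE, BUN and other markers. n = 7−23, ANOVA.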

[6] = molecular target: T1, Retinoic acid receptor RXR-alpha (Homo sapiens) (UniProt P19793); assay: Partial agonist activity at human RXRalpha by luciferase reporter gene assay
T1 sequence (whole entry): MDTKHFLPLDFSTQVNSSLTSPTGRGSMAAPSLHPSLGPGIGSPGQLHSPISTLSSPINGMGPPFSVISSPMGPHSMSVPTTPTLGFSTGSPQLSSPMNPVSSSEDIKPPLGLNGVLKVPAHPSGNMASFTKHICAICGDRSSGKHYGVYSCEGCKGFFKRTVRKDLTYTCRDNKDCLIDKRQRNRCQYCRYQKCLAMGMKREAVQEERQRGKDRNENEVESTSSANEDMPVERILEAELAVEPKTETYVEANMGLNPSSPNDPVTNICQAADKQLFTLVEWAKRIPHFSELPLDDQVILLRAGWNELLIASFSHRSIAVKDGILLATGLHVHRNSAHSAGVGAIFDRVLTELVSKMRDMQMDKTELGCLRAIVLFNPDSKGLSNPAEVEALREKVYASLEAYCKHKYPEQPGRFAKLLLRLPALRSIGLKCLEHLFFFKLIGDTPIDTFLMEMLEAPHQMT
Procedure, shortened: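 COS-1 cells transfected with RXRα, luciferase reporter under RXR response element, and SEAP control; cells seeded ~2.0 × 10⁴/well with compound (DMSO below 1%), 18 h at 37 °C, 5% CO₂. Luciferase normalized to SEAP, expressed relative to 1 μM LGD1069 as 100%; EC₅₀ from full dose-response curves; triplicate, three experiments.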

[7] = molecular target: T2, Retinoic acid receptor RXR-gamma (Homo sapiens) (UniProt P48443); assay: Partial agonist activity at RXRgamma (unknown origin) by luciferase reporter gene assay relative to LGD1069
T2 sequence (whole entry): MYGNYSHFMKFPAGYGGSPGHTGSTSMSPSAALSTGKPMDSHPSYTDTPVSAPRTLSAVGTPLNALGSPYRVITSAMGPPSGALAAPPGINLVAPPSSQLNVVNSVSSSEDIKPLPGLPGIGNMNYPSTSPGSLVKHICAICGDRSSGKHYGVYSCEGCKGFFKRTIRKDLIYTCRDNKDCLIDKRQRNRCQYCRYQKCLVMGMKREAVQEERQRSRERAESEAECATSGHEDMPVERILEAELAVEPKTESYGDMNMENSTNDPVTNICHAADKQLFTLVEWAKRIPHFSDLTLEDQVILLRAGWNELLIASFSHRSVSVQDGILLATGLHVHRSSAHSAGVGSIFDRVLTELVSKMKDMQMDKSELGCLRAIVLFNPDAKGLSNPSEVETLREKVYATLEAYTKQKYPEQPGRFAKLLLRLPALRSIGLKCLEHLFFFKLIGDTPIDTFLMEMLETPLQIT

[8] = molecular target: T3, Retinoic acid receptor RXR-beta (Homo sapiens) (UniProt P28702); assay: Partial agonist activity at RXRbeta (unknown origin) by luciferase reporter gene assay relative to LGD1069
T3 sequence (whole entry): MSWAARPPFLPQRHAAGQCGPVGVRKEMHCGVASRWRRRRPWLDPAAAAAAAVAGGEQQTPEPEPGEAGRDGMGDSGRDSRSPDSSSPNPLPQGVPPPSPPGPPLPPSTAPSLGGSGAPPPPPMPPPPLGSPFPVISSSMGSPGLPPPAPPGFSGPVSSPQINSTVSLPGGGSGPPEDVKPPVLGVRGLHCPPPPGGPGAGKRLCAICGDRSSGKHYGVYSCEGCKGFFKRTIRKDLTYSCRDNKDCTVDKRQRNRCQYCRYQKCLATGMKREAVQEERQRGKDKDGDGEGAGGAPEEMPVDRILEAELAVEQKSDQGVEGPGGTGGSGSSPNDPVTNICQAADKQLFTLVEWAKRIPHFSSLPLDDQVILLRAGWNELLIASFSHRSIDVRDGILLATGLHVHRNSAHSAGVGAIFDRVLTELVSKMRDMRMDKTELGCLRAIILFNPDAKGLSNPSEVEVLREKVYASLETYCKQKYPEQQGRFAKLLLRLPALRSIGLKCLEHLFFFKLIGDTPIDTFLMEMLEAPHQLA

[9] = molecular target: T1, Retinoic acid receptor RXR-alpha (Homo sapiens); assay: Transactivation of RXRalpha (unknown origin) expressed in COS1 cells at 10 uM after 18 hrs by luciferase reporter gene assay relative to bexarotene; type: cell-based; settings: COS-1
Procedure, shortened: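 COS-1 cells in DMEM with 10% FBS at 37 °C, 5% CO2, transfected with RXRα, an RXR-response-element luciferase reporter and a SEAP background vector. Cells were seeded at about 2.0 × 10⁴ per well with compound (DMSO below 1%) for 18 h. Luciferase was normalized to SEAP and expressed relative to 1 μM reference RXR full agonist as 100%. EC50 came from full dose-response curves. Triplicates, at least three experiments.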

[10] = test system: Plasma; assay: Plasma concentration in ICR mouse at 30 mg/kg, po by HPLC analysis; type: ADME, organism-based; design: dose 30 mg/kg, route oral; settings: read-out: Cp, in vivo
Procedure, shortened: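 Six-week-old male ICR mice (n = 6−9) got a single oral 30 mg/kg dose in 1% ethanol/0.5% CMC in water, 10 mL/kg. Plasma was extracted with ethyl acetate and reconstituted in methanol. Reversed-phase HPLC (ODS-3, 40 °C, methanol:33.3 mM ammonium acetate pH 5.0 85:15, UV 280 nm), quantified against an authentic-compound calibration plot.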

Activity [6]: Active
Activity [7]: Active
Activity [8]: Active
Efficacy [9]: 71%
concentration [10]: > 6 µM
Structure (SMILES): Cc1cc2c(cc1-n1c(C(F)(F)F)nc3cc(C(=O)O)ccc31)C(C)(C)CCC2(C)C
Activity [1]: 0.2 mg/dL
Activity [2]: 17.3 IU
Activity [3]: Toxic
Activity [4]: Toxic
Activity [5]: Non-toxic

Reference: ChEMBL document CHEMBL2331224 (J Med Chem, 2013)
